Data as given in ChEMBL document CHEMBL5316304, “Collaborative Virtual Screening Identifies a 2-Aryl-4-aminoquinazoline Series with Efficacy in an In Vivo Model of Trypanosoma cruzi Infection” (J Med Chem, 2023).
≈ marks a conversion by molar mass, not a printed value.

Tests used:
[1] = Selectivity index, ratio of IC50 for human U2OS cells to IC50 for intracellular Trypanosoma cruzi infected in human U2OS cells; assay type: toxicity, cell-based; settings: for selectivity ratio: U2OS cells, read-out: Selectivity Index
Summary of the method: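 Host U2OS cell counts and intracellular parasite infection ratio were read from the same 72 h DRAQ5-stained confocal imaging assay. CC50 and EC50 came from 4-parameter logistic fits, and the selectivity index is their ratio.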

[2] = system: Trypanosoma cruzi; assay: Antitrypanosomal activity against intracellular Trypanosoma cruzi infected in human U2OS cells assessed as parasite growth inhibition incubated for 72 hrs by confocal microscopy; assay type: functional, organism-based
[3] = Intrinsic clearance in human liver microsomes at 1 uM incubated for 15 to 30 mins by LC/MS/MS analysis; assay type: ADME, Microsome; settings: time 15-30 min
[4] = Intrinsic clearance in mouse liver microsomes at 1 uM incubated for 15 to 30 mins by LC/MS/MS analysis; assay type: ADME, Microsome; settings: time 15-30 min
[5] = Permeability of compound incubated for 3 hrs by PAMPA assay; assay type: ADME; settings: read-out: permeability
[6] = Kinetic solubility of compound in aqueous buffer at pH 6.8 incubated for 16 to 24 hrs by HPLC analysis; assay type: physicochemical; settings: time 16-24 hrs, read-out: Kinetic_solubility

Row | SMILES | selectivity ratio [1] | IC50 ([2]; Trypanosoma cruzi, U2OS, 72 h) [nM] | further results
1 | c1ccc(-c2nc(NCc3nc4ccccc4o3)c3ccccc3n2)nc1 | 16 | 2500 | 
2 | CCn1ncc2c(N3CCC(c4ccccn4)C3)nc(-c3ccccn3)nc21 (configuration not stated) | 2.8 | 18000 | 
3 | Cn1cc(CNc2nc(-c3ccccn3)nc3ccccc23)cn1 | 5.2 | 9600 | 
4 | CCC(C)Nc1nc(-c2ccccn2)nc2ccccc12 (configuration not stated) |  | 2100 | 
5 | CCn1ncc2nc(-c3ccccn3)nc(N3CCC(c4ccccn4)C3)c21 (configuration not stated) | 2.7 | 1200 | 
6 | Cn1ccnc1CNc1nc(-c2ccccn2)nc2ccccc12 | 14 | 3300 | 
7 | c1ccc(-c2nc(NCCn3ccnc3)c3ccccc3n2)nc1 | 1 | 49000 | 
8 | N#CC1CCN(c2nc(-c3ccccn3)nc3ccccc23)CC1 | 2.1 | 24000 | 
9 | c1ccc(-c2nc(NCCn3cnc4ccccc43)c3ccccc3n2)nc1 | 6.1 | 8200 | 
10 | c1ccc(OC2CCN(c3nc(-c4ccccn4)nc4ccccc34)C2)cc1 (configuration not stated) | 6.5 |  | CLint [3]: 361 µL/min/mg; intrinsic clearance (CLint) [4]: > 500 µL/min/mg; Papp at 3 h [5]: 43 ×10⁻⁶ cm/s; solubility kinetic [6]: 7.7 µg/mL (≈ 20.9 µM)
11 | c1ccc(CCNc2nc(-c3ccccn3)nc3ccccc23)cc1 |  | 80 | 
12 | c1ccc(-c2nc(N3CCn4ccnc4C3)c3ccccc3n2)nc1 | 1.9 | 27000 | 
13 | c1ccc(-c2nc(N3CCC(c4ccccn4)C3)c3ccccc3n2)nc1 (stereo in doubt; 85-tR1) |  |  | Selectivity Index [1]: 4.2; IC50 ([2]; u2os): 1100 nM
14 | c1ccc(-c2nc(N3CCCCCC3)c3ccccc3n2)nc1 |  | 100 | 
15 | Cn1ccc2nc(-c3ccccn3)nc(N3CCC(c4ccccn4)C3)c21 (configuration not stated) | 16 | 560 | Papp at 3 h [5]: 21.9 ×10⁻⁶ cm/s; solubility kinetic [6]: 90 µg/mL (≈ 253 µM)
16 | Fc1ccc(Nc2nc(-c3ccccn3)nc3ccccc23)cc1 |  | 1300 | 
17 | Cc1cccnc1CNc1nc(-c2ccccn2)nc2ccccc12 | 15 | 1600 | 
18 | c1ccc(C2CCN(c3nc(-c4ccccn4)nc4ccccc34)C2)cc1 (configuration not stated) | 9.7 | 280 | intrinsic clearance (CLint) [4]: > 500 µL/min/mg; solubility kinetic [6]: 0.7 µg/mL (≈ 1.99 µM)
19 | c1ccc(-c2nc(N3CCCC3)c3ccccc3n2)nc1 | 8.6 | 1100 | 
20 | c1ccc(-c2nc(N3CCC(c4ccccn4)C3)c3ccccc3n2)nc1 (stereo in doubt; 85-tR2) |  |  | Selectivity Index [1]: 6.4; IC50 ([2]; u2os): 960 nM

Row | SMILES | selectivity ratio [1] | IC50 ([2]; Trypanosoma cruzi, U2OS, 72 h) [nM] | further results
21 | COc1ccc(Nc2nc(-c3ccccn3)nc3ccccc23)cc1 |  | 1200 | 
22 | Cc1ccc(Nc2nc(-c3ccccn3)nc3ccccc23)cn1 | 1.6 | 31000 | 
23 | CC1CCCN(c2nc(-c3ccccn3)nc3ccccc23)C1 (configuration not stated) | 19 | 430 | CLint [3]: 188 µL/min/mg; intrinsic clearance (CLint) [4]: 452 µL/min/mg; Papp at 3 h [5]: 36.4 ×10⁻⁶ cm/s; solubility kinetic [6]: 69 µg/mL (≈ 227 µM)
24 | OC1(c2ccccc2)CCN(c2nc(-c3ccccn3)nc3ccccc23)C1 (configuration not stated) | 2.8 | 35000 | 
25 | c1ccc(CNc2nc(-c3ccccn3)nc3ccccc23)nc1 | 11 | 4400 | 
26 | Cc1ccc(Nc2nc(-c3ccccn3)nc3ccccc23)nc1 | < 1 | 100 | 
27 | c1ccc(-c2nc(NC3(c4ccccn4)CC3)c3ccccc3n2)nc1 | 12 | 4200 | CLint [3]: 7 µL/min/mg; intrinsic clearance (CLint) [4]: 24 µL/min/mg; Papp at 3 h [5]: 21.9 ×10⁻⁶ cm/s; solubility kinetic [6]: 84 µg/mL (≈ 247 µM)
28 | CCn1ccc2nc(-c3ccccn3)nc(N3CCC(c4ccccn4)C3)c21 (configuration not stated) | 28 | 180 | 
29 | CC1CCN(c2nc(-c3ccccn3)nc3ccccc23)CC1 |  | 410 | CLint [3]: 112 µL/min/mg; intrinsic clearance (CLint) [4]: > 500 µL/min/mg; Papp at 3 h [5]: 44.1 ×10⁻⁶ cm/s; solubility kinetic [6]: 59 µg/mL (≈ 194 µM)
30 | c1ccc(-c2nc(N3CCCC(c4ccccn4)C3)c3ccccc3n2)nc1 (configuration not stated) | 7.3 | 1300 | 
31 | O=S(=O)(c1cccs1)N1CCc2nc(-c3ccccn3)nc(N3CCCCCC3)c2C1 | > 58 | 860 | 
32 | c1ccc(CCNc2nc(-c3ccccn3)nc3ccccc23)nc1 | 14 | 3400 | 
33 | Cc1ccc(Nc2nc(-c3ccccn3)nc3ccccc23)cc1 |  | 120 | 
34 | c1ccc(-c2nc(N3CCCCC3)c3ccccc3n2)nc1 |  | 900 | 
35 | NC(=O)C1CCN(c2nc(-c3ccccn3)nc3ccccc23)C1 (configuration not stated) | 2.2 | 23000 | 
36 | CCn1cnc2c(N3CCC(c4ccccn4)C3)nc(-c3ccccn3)nc21 (configuration not stated) | 2.7 | 2700 | 
37 | c1ccc(C2CCCN(c3nc(-c4ccccn4)nc4ccccc34)C2)cc1 (configuration not stated) | 6.4 | 360 | CLint [3]: 205 µL/min/mg; intrinsic clearance (CLint) [4]: 318 µL/min/mg; Papp at 3 h [5]: 41.6 ×10⁻⁶ cm/s; solubility kinetic [6]: 0.1 µg/mL (≈ 0.273 µM)
38 | c1ccc(CNc2nc(-c3ccccn3)nc3ccccc23)cc1 | 57 | 130 | 
39 | CCn1cc2c(N3CCC(c4ccccn4)C3)nc(-c3ccccn3)nc2n1 (configuration not stated) | 2.3 | 1500 | 
40 | c1ccc(-c2nc(N3CCc4cccnc4C3)c3ccccc3n2)nc1 | 4.9 | 7400 | 

Row | SMILES | selectivity ratio [1] | IC50 ([2]; Trypanosoma cruzi, U2OS, 72 h) [nM] | further results
41 | CCCN(CCC)c1nc(-c2ccccn2)nc2ccccc12 |  | 170 | 
42 | Fc1cccc(Nc2nc(-c3ccccn3)nc3ccccc23)c1 | 20 | 510 | 
43 | CC(Nc1nc(-c2ccccn2)nc2ccccc12)c1ccccn1 (configuration not stated) | 18 | 2700 | 
44 | c1ccc(-c2nc(N3CCc4ncccc4C3)c3ccccc3n2)nc1 | 5.5 | 9200 | 
45 | Cn1ncc2nc(-c3ccccn3)nc(N3CCC(c4ccccn4)C3)c21 (configuration not stated) | 2.9 | 1800 | Papp at 3 h [5]: 17.1 ×10⁻⁶ cm/s; solubility kinetic [6]: 99 µg/mL (≈ 277 µM)
46 | N#CC1CCN(c2nc(-c3ccccn3)nc3ccccc23)C1 (configuration not stated) | 7.2 | 7000 | 
47 | c1ccc(-c2nc(N3CCN(c4ccccn4)CC3)c3ccccc3n2)nc1 | 6.4 | 3300 | 
48 | c1ccc(-c2nc(Nc3ccc4[nH]ncc4c3)c3ccccc3n2)nc1 | 3.5 | 6200 | 
49 | OC1(c2ccccc2)CCN(c2nc(-c3ccccn3)nc3ccccc23)CC1 | 15 | 3300 | 
50 | N#CC1CCCN(c2nc(-c3ccccn3)nc3ccccc23)C1 (configuration not stated) | 2.7 | 18000 | 
51 | c1ccc(N2CCN(c3nc(-c4ccccn4)nc4ccccc34)CC2)cc1 |  | 430 | CLint [3]: 95 µL/min/mg; intrinsic clearance (CLint) [4]: > 500 µL/min/mg; Papp at 3 h [5]: 29.1 ×10⁻⁶ cm/s; solubility kinetic [6]: 15 µg/mL (≈ 40.8 µM)
52 | c1ccc(CN2CCN(c3nc(-c4ccccn4)nc4ccccc34)CC2)cc1 | 27 | 450 | 
53 | c1ccc(-c2nc(NCc3cccnc3)c3ccccc3n2)nc1 | 8 | 6300 | 
54 | c1ccc(-c2nc(Nc3ccn4nccc4c3)c3ccccc3n2)nc1 | 2.9 | 11000 | 
55 | c1ccc(-c2nc(N3CCc4nc[nH]c4C3)c3ccccc3n2)nc1 | 2.3 | 21000 | 
56 | c1ccc(-c2nc(N3CCCC3c3ccccn3)c3ccccc3n2)nc1 (configuration not stated) | 25 | 1800 | 
57 | Cc1cccc(CNc2nc(-c3ccccn3)nc3ccccc23)n1 | 21 | 2400 | 
58 | Cc1cccc(N2CCN(c3nc(-c4ccccn4)nc4ccccc34)CC2)n1 | 7 | 1900 | 
59 | c1ccc(-c2nc(NCc3nccs3)c3ccccc3n2)nc1 | 19 | 2700 | 
